Reference: publication PMC2216779 (The Journal of General Physiology, 1993)
Values joined by “and” are separate entries in the source; they are usually repeats but may differ in a detail not shown here. Equal entries are not always repeated. Where two headings read alike, the source gives them in different places. Each block holds one molecule with its values, some of them ahead of it.

Key:
[1] = tested on: residual chloride transport in DIDS-C human red blood cells; experiment: 36Cl- efflux in DIDS-C cells; assay type: cell-based
[2] = tested on: band 3 protein, DIDS binding site; conditions: cited from earlier work
[3] = tested on: chloride conductance of the human red cell membrane; conditions: ref Bennekou and Stampe (1988); cited from earlier work
[4] = tested on: chloride conductance of the human red cell membrane; experiment: Conductance studies of net; assay type: cell-based; conditions: 16 µM DIDS; calculated from Bennekou and Stampe (1988) data
[5] = target: T1, chloride transport in human red blood cells; capnophorin (band 3 or AE1) (Homo sapiens, UniProt P02730); experiment: 36Cl- efflux; assay type: cell-based; conditions: 38C
T1 sequence (P02730 1-911): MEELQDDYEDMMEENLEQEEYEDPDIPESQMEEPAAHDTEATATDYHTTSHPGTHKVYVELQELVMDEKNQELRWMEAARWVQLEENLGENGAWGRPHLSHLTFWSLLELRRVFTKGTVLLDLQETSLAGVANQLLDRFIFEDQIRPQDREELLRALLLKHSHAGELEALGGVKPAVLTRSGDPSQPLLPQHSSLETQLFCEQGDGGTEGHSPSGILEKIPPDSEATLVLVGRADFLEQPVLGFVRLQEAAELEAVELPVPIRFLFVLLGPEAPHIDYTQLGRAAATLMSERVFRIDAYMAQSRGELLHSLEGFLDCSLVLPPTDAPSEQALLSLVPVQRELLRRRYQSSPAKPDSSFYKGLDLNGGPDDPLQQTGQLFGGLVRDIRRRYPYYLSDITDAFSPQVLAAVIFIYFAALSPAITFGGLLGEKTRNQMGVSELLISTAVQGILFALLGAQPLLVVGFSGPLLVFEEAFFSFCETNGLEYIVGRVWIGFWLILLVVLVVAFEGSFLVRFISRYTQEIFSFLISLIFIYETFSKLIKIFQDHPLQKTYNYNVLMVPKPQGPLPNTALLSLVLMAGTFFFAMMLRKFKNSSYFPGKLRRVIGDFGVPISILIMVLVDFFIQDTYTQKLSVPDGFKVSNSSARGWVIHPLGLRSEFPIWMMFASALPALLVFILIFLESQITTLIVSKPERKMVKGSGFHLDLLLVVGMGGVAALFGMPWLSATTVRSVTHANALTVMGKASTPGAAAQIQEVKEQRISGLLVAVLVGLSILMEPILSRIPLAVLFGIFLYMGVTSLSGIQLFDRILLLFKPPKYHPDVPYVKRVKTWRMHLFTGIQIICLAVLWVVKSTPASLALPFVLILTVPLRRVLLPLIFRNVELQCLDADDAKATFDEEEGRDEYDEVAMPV
Outline: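 Fresh heparinized human blood washed four times in medium A (150 mM KCl, 0.5–2 mM KH2PO4, pH 7.2), buffy coat removed. Covalent labelling: ~50% hematocrit, 50 µM DIDS, 38°C, 45 min, then washes in medium A. Cells loaded with 3.7–18.5 kBq 36Cl per ml suspension and packed. Tracer efflux measured at 38°C, pH 7.2, by Millipore-Swinnex filtration or continuous flow tube. Rate constant taken from extracellular radioactivity over time, corrected for trapped isotope.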

[6] = target: human erythrocyte anion transporter; conditions: read-out: Dissociation constant of DNDS binding, ref Frohlich (1982), cited from earlier work

Structure (SMILES): CC(C)[C@@H]1NC(=O)[C@H](C)OC(=O)[C@@H](C(C)C)NC(=O)[C@@H](C(C)C)OC(=O)[C@H](C(C)C)NC(=O)[C@H](C)OC(=O)[C@@H](C(C)C)NC(=O)[C@@H](C(C)C)OC(=O)[C@H](C(C)C)NC(=O)[C@H](C)OC(=O)[C@@H](C(C)C)NC(=O)[C@@H](C(C)C)OC1=O [valinomycin]
Effect on initial 36Cl influx rate ([1]; valinomycin 1 µM, extracellular chloride < 1 mM): no detectable effect

Structure (SMILES): O=S(=O)(O)c1cc(N=C=S)ccc1CCc1ccc(N=C=S)cc1S(=O)(=O)O [H2DIDS, 4,4'-diisothiocyano-dihydrostilbene-2,2'-disulfonic acid]
Rate of binding to the DIDS binding site relative to DIDS ([2]; 0C, ref Shami, Rothstein, and Knauf, 1978): binds much faster than DIDS

Chloride efflux after DIDS binding procedure performed once ([5]; 50 µM DIDS, 45 min, n = 10): 96.3 [SD-+ 8.1] pmol cm-2 s-1
Chloride efflux after DIDS binding procedure performed twice ([5]; 50 µM DIDS, 45 min, n = 10): 94.1 [SD ~ 11.0] pmol cm-2 s-1
Irreversible inhibition of chloride transport by maximum covalent DIDS binding ([5]; DIDS-C cells vs control cells, pH 7.2): 99.8%
Half-time for chloride tracer efflux in DIDS-C cells ([5]; found experimentally): 29 s
Structure (SMILES): O=S(=O)(O)c1cc(N=C=S)ccc1C=Cc1ccc(N=C=S)cc1S(=O)(=O)O [DIDS, 4,4'-diisothiocyanostilbene-2,2'-disulfonic acid]
Inhibition of conductive flow of chloride [3]: ~ 100%
Half-time for irreversible DIDS binding ([2]; 0C, ref Janas et al., 1989): ~ 3 h
Time constant 1/k of irreversible DIDS binding ([2]; 38C, ref Janas et al., 1989): 2.2 rain
Chloride flux in DIDS-CR cells ([1]; covalent DIDS + 50 µM DIDS in flux medium, 38C, pH 7.2, n = 15): 0.60 [SD -- 0,16] pmol cm-2 s-1
Reduction of conductive component of chloride efflux [4]: 96.4%
Reduction of conductive component of chloride efflux, fold [4]: 28 times
Chloride self-exchange flux in DIDS-C cells ([5]; covalently bound DIDS, pH 7.2, n = 30): 106 pmol cm-2 s-1 and 106 (SD + 17) pmol cm-2 s-1

Structure (SMILES): O=[N+]([O-])c1ccc(C=Cc2ccc([N+](=O)[O-])cc2S(=O)(=O)O)c(S(=O)(=O)O)c1 [DNDS, 4,4'-dinitrostilbene-2,2'-disulfonate]
Kd ([6]; 0C): 84 nM
Kd ([6]; 10C): 86 nM
Kd ([6]; 20C): 90 nM
